Calls of active or inactive are those of the source.
How the values were obtained:
Mus musculus [1] = test: Immunostimulatory activity in C57BL/6 mouse assessed as induction of IFNgamma levels in serum at 2.0 x 10^-4 […], ip measured after 16 hrs by ELISA; type: functional, organism-based
Method in brief: (§1)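 C57BL/6 mice dosed intraperitoneally with 5 μg glycolipid per animal (stated as 2.0 × 10–4 […]). Serum collected and cytokines quantified by ELISA: IFN-γ at 16 h post-injection, IL-4 at 4 h post-injection.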

iNKT = test: Immunostimulatory activity in human iNKT cells cocultured with HeLa CD1d cells assessed as induction of IFNgamma levels at 0.01 to 1 nM after 24 hrs by ELISA; type: functional, cell-based
Method in brief: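 Human iNKT cells cocultured with HeLa cells expressing CD1d plus glycolipid at varying concentrations. After 24 h incubation, IFN-γ in the culture measured by ELISA.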

Mus musculus [2] = test: Immunostimulatory activity in C57BL/6 mouse assessed as induction of IL-4 levels in serum at 2.0 x 10^-4 […], ip measured after 4 hrs by ELISA; type: functional, organism-based; method in brief: as §1

Measured: Activity

CCCCCCCCCCCCCCCCCCCCCCCCCC(=O)N[C@@H](CO[C@H]1O[C@H](CO)[C@H](O)[C@H](O)[C@H]1O)[C@H](O)[C@H](O)CCCCCCCCCCCCCC
active: all assays above

C=C1[C@@H](CO)O[C@H](OC[C@H](NC(=O)CCCCCCCCCCCCCCCCCCCCCCCCC)[C@H](O)[C@H](O)CCCCCCCCCCCCCC)[C@H](O)[C@H]1O
active: all assays above

CCCCCCCCCCCCCCCCCCCCCCCCCC(=O)N[C@@H](CO[C@H]1O[C@H](CO)[C@@H](NC(=O)Nc2cccc3ccccc23)[C@H](O)[C@H]1O)[C@H](O)[C@H](O)CCCCCCCCCCCCCC
active: all assays above

CCCCCCCCCCCCCCCCCCCCCCCCCC(=O)N[C@@H](CO[C@H]1O[C@H](CO)[C@H](OC)[C@H](O)[C@H]1O)[C@H](O)[C@H](O)CCCCCCCCCCCCCC
active: all assays above

CCCCCCCCCCCCCCCCCCCCCCCCCC(=O)N[C@@H](CO[C@H]1O[C@H](CO)[C@H](OC(=O)Nc2cccc3ccccc23)[C@H](O)[C@H]1O)[C@H](O)[C@H](O)CCCCCCCCCCCCCC
active: all assays above

CCCCCCCCCCCCCCCCCCCCCCCCCC(=O)N[C@@H](CO[C@H]1O[C@H](CO)[C@H](OCc2ccc(Cl)cc2)[C@H](O)[C@H]1O)[C@H](O)[C@H](O)CCCCCCCCCCCCCC
active: all assays above

From ChEMBL document CHEMBL4033757, “Efficient Divergent Synthesis of New Immunostimulant 4″-Modified α-Galactosylceramide Analogues” (ACS Med Chem Lett, 2017)
